The values that follow come from ChEMBL document CHEMBL5653626 (ChemMedChem, 2016).

The target of series [1] is T1, Solute carrier family 2, facilitated glucose transporter member 2 (Homo sapiens, UniProt P11168).
T1 sequence (P11168 whole entry): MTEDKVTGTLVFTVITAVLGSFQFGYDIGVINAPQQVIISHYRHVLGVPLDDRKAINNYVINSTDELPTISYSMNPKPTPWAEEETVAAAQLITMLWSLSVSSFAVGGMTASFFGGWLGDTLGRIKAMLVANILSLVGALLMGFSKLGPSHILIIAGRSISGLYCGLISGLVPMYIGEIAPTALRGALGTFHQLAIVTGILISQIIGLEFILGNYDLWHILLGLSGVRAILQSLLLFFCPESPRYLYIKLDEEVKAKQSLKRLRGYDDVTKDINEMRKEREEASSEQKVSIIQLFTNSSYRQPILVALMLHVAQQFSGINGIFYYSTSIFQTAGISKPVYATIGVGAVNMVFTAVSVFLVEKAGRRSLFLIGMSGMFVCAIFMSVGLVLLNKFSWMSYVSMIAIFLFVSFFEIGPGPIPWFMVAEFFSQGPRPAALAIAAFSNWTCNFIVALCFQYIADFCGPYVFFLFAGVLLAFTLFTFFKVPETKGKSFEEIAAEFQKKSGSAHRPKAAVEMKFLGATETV
Description: Inhibition of human GLUT2 expressed in CHO cells assessed as reduction in fructose uptake by measuring decrease in ATP production incubated for 15 mins in presence of oxidative phosphorylation inhibitor rotenone by CellTiter-Glo Luminescent Cell Viability Assay. Format: cell-based. Background: ATP-based viability assays read luminescence as a measure of living cells.

In series [2] the target is T2, Solute carrier family 2, facilitated glucose transporter member 4 (Homo sapiens, UniProt P14672).
T2 sequence (P14672 whole entry): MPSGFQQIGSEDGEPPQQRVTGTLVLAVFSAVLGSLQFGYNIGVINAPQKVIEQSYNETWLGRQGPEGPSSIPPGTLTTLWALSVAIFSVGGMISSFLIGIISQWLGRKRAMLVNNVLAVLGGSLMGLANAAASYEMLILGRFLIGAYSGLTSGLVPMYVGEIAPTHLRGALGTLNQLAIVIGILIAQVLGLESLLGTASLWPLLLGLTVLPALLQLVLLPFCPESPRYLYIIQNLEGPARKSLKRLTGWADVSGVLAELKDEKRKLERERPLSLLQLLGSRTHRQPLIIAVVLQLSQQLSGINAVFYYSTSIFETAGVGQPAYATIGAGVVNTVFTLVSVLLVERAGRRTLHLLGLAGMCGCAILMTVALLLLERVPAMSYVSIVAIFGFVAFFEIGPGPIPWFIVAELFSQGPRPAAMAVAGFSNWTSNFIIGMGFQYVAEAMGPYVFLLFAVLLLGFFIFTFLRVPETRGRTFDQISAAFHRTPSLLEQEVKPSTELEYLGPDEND
Description: Inhibition of human GLUT4 expressed in CHO cells assessed as reduction in glucose uptake by measuring decrease in ATP production preincubated for 20 mins followed by glucose addition and measured after 15 mins in presence of oxidative phosphorylation inhibitor rotenone by CellTiter-Glo Luminescent Cell Viability Assay. The class given is cell-based.

Series [3] is described as follows: Clearance in rat hepatocytes. Format: ADME, cell-based, Hepatocyte.
Series [4] is described as follows: Stability in mouse liver microsomes assessed as maximum bioavailability. Format: ADME, Microsome. The conditions noted are these: read-out: Fmax. (In general: Liver microsomes are vesicles of endoplasmic reticulum, rich in cytochrome P450 enzymes.)
A short description of series [5]: Clearance in mouse liver microsomes. Format: ADME, Microsome.
Series [6] is described as follows: Apparent permeability across apical to basolateral side in human Caco-2 cells at 2 uM measured after 2 hrs. The conditions noted are these: caco-2, 2 h. The class given is ADME, cell-based. In outline: (§1)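 Bidirectional Caco-2 transport at 2 μm over 2 h, apical→basolateral and basolateral→apical. Apparent permeability (P_app) is taken from compound transport. Efflux ratio is P_app B→A divided by P_app A→B.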
For orientation: Caco-2 cells form a polarised layer with tight junctions and transporters.

The nature of series [7]: Stability in dog hepatocytes assessed as maximum bioavailability. Format: ADME, Canis lupus familiaris, Hepatocyte. As to conditions: read-out: Fmax.
Series [8] can be described thus: Stability in monkey liver microsomes assessed as maximum bioavailability. As to conditions: rhesus monkey, read-out: Fmax. The class given is ADME, Macaca mulatta, Microsome.
Series [9] in a line: Stability in rat hepatocytes assessed as maximum bioavailability. The class given is ADME, Hepatocyte. The conditions noted are these: read-out: Fmax.
The nature of series [10]: Clearance in monkey hepatocytes. Format: ADME, cell-based, Macaca mulatta, Hepatocyte. As to conditions: rhesus monkey.
Series [11] is described as follows: Clearance in dog liver microsomes. The class given is ADME, Canis lupus familiaris, Microsome.
A short description of series [12]: Stability in human hepatocytes assessed as maximum bioavailability. Format: ADME, Hepatocyte. As to conditions: read-out: Fmax.
Series [13] is described as follows: Stability in rat liver microsomes assessed as maximum bioavailability. The class given is ADME, Microsome. The conditions noted are these: read-out: Fmax.
The nature of series [14]: Clearance in dog hepatocytes. The class given is ADME, cell-based, Canis lupus familiaris, Hepatocyte.
Series [15] can be described thus: Stability in human liver microsomes assessed as maximum bioavailability. Format: ADME, Microsome. As to conditions: read-out: Fmax.
Series [16] is described as follows: Clearance in human liver microsomes. Format: ADME, Microsome.
Series [17] concerns the target T3, Solute carrier family 2, facilitated glucose transporter member 1 (Homo sapiens, UniProt P11166).
T3 sequence (P11166 whole entry): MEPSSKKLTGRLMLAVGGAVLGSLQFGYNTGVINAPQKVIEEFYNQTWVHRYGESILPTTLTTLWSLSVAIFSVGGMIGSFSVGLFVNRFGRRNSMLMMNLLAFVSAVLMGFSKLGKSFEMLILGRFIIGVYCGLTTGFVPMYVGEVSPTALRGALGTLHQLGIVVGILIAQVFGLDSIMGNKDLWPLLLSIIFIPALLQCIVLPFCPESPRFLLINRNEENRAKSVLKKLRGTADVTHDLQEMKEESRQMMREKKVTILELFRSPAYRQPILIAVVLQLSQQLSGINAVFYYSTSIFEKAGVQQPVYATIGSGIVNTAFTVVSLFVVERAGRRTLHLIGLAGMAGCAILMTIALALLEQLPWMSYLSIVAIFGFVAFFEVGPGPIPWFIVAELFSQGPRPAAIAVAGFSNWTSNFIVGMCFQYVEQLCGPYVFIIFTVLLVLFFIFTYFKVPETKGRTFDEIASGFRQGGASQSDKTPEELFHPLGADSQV
Put plainly: Inhibition of human GLUT1 expressed in human DLD-1 cells assessed as reduction in glucose uptake by measuring decrease in ATP production incubated for 15 mins in presence of oxidative phosphorylation inhibitor rotenone by CellTiter-Glo Luminescent Cell Viability Assay. The class given is cell-based.

The nature of series [18]: Clearance in monkey liver microsomes. The class given is ADME, Macaca mulatta, Microsome. The conditions noted are these: rhesus monkey.
A short description of series [19]: Clearance in human hepatocytes. The class given is ADME, cell-based, Hepatocyte.
Series [20] can be described thus: Clearance in rat liver microsomes. The class given is ADME, Microsome.
Series [21] in a line: Stability in monkey hepatocytes assessed as maximum bioavailability. The class given is ADME, Macaca mulatta, Hepatocyte. The conditions noted are these: rhesus monkey, read-out: Fmax.
The nature of series [22]: Stability in dog liver microsomes assessed as maximum bioavailability. The conditions noted are these: read-out: Fmax. Format: ADME, Canis lupus familiaris, Microsome.
A short description of series [23]: Stability in dog liver microsomes. Format: ADME, Canis lupus familiaris, Microsome.
A short description of series [24]: Volume of distribution at steady state in Wistar rat at 0.3 mg/kg, iv. The class given is ADME, organism-based. The conditions noted are these: in vivo. In outline: (§2)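 Single intravenous dose: 0.3 mg kg⁻¹ in male Wistar rats; 0.1 mg kg⁻¹ in female Beagle dogs. Plasma pharmacokinetics gave steady-state volume of distribution.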
Series [25] can be described thus: Dose normalized Cmax in Beagle dog at 0.2 mg/kg, po. As to conditions: in vivo. Format: ADME, organism-based, Canis lupus familiaris.
Series [26] in a line: Volume of distribution at steady state in Beagle dog at 0.1 mg/kg, iv. As to conditions: in vivo. Format: ADME, organism-based, Canis lupus familiaris. In outline: as §2
Series [27] has as its target T4, Solute carrier family 2, facilitated glucose transporter member 3 (Homo sapiens, UniProt P11169).
T4 sequence (P11169 whole entry): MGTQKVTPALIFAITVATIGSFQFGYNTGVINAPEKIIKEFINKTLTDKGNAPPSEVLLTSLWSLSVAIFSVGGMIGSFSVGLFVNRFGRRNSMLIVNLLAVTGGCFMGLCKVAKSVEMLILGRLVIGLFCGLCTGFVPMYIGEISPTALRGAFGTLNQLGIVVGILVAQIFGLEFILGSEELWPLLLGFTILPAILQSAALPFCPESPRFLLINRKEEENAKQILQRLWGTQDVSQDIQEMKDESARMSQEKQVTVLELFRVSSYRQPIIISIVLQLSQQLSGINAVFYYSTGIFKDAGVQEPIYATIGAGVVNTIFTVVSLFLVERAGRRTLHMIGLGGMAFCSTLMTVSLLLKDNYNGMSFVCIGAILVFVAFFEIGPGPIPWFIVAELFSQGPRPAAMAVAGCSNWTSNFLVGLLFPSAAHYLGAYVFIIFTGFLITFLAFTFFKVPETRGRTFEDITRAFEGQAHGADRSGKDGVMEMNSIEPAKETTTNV
Put plainly: Inhibition of human GLUT3 expressed in human GLUT1-/- DLD-1 cells assessed as reduction in glucose uptake by measuring decrease in ATP production incubated for 15 mins in presence of oxidative phosphorylation inhibitor rotenone by CellTiter-Glo Luminescent Cell Viability Assay. The class given is cell-based.

A short description of series [28]: Efflux ratio of apparent permeability across basolateral to apical side over apical to basolateral side in human Caco-2 cells at 2 uM measured after 2 hrs. The class given is ADME, cell-based. The conditions noted are these: caco-2, 2 h. In outline:
as §1

As to `Cc1c(NC(=O)c2cc(C(N)=O)nc3cc(F)ccc23)c(C(F)(F)F)nn1Cc1ccc(C(C)(C)C)cc1` [BAY-588], the IC50 (in general, the point on the concentration scale where inhibition reaches its midpoint) in [1] was over 10000 nM; in series [2] it was 500 nM.

As to `Cc1c(NC(=O)c2cc(C(F)(F)F)nc3ccc(Br)cc23)c(C(F)(F)F)nn1Cc1ccc(F)cc1`, the CLhep predicted is 43.3 mL/min/kg in [3] and 36.7 mL/min/kg in series [5]. Besides, the Fh in series [4] worked out at 59%. The Papp (usually the rate of passage across a membrane or cell layer, normalised by area and donor concentration) in [6] was determined as 0.35 ×10⁻⁶ cm/s.

`Cc1c(NC(=O)c2cc(C(N)=O)nc3cc(F)ccc23)c(C(F)(F)F)nn1Cc1ccc(C#N)cn1`: the Fh in series [7] came out at 100%; in series [8], 84%; in series [9], 99%; in series [4] it was 93%; in series [12], 98%; in series [13] it was 91%. The Fh in series [15] turned out to be 86%; in series [21], 88%; in series [22] it was 100%. The CLH in series [10] stood at 5.33 mL/min/kg; in [11] it was 0.017 mL/min/kg; in [14] it was 0.017 mL/min/kg; in [18] it was 6.7 mL/min/kg; in [19], 0.5 mL/min/kg; in [20], 6.17 mL/min/kg. Besides, the CLhep predicted was 0.667 mL/min/kg in series [3], 3.17 mL/min/kg in series [16] and 6 mL/min/kg in series [5]. In addition, the 50% inhibitory concentration (IC50) was 4 nM in series [17] and 620 nM in [2]. In series [6], the Papp worked out at 1.6 ×10⁻⁶ cm/s.

On to `C=C1[C@@H](C)[C@H]2[C@H](Cc3ccccc3)NC(=O)[C@]23OC(=O)/C=C/[C@H](O)CCC[C@@H](C)C/C=C/[C@H]3[C@@H]1O` [CYTOCHALASIN B], for which the IC50 in series [1] worked out at 2800 nM.

In the case of `Cc1nn(CC2CCOCC2)c(C)c1NC(=O)c1cc(C(F)(F)F)nc2ccc(Br)cc12`, the IC50 in series [1] was found to be 8500 nM.

As for `Cc1c(NC(=O)c2cc(C(N)=O)nc3cc(F)ccc23)c(C(F)(F)F)nn1Cc1ccc(C#N)cc1` [BAY-876], the Stability result in [23] is “Stable”. For the same compound, the Fh in series [7] came out at 90%; in [8], 70%; in series [9], 89%; in [4] it was 94%; in series [12], 72%; in [13], 74%. In addition, the Fh in [15] was determined as 76%; in series [21] it was 46%; in [22], 100%. Further, the distribution volume (Vdss) (in general, the apparent volume that relates the amount in the body to the concentration in plasma or blood) in [24] was 0.79 L/kg; in series [26], 1 L/kg. For the same compound, the CLH in series [10] amounted to 23.3 mL/min/kg; in series [14], 3.3 mL/min/kg; in series [18], 12.7 mL/min/kg; in [19] it was 6.17 mL/min/kg. For the same compound, the CLhep predicted in series [3] was 7.67 mL/min/kg; in series [16] it was 5.33 mL/min/kg. This compound also showed a Cmax/dose in series [25] of 0.93 kg/L. Moreover, the IC50 in series [2] stood at 290 nM.

In the case of `Cc1c(NC(=O)c2cc(C(N)=O)nc3ccccc23)c(C(F)(F)F)nn1Cc1ccc(C#N)cc1`, the half-inhibitory concentration (IC50) in series [27] is 580 nM; in [17], 6 nM; in series [1] it was 69000 nM; in series [2] it was 170 nM. The Fh in series [7] came to 95%; in series [4], 74%; in series [15] it was 84%; in series [22], 97%. Also, the values for the CLhep predicted in series [3], in series [16] and in series [5] were 30 mL/min/kg, 3.5 mL/min/kg and 23.3 mL/min/kg, respectively. Moreover, the CLH in series [11] was 1 mL/min/kg; in [14], 1.83 mL/min/kg. Further, the Ratio in series [28] amounted to 3.7.
